Screening results: PubChem, The Scripps Research Institute Molecular Screening Center
Shown are actives, neighbours in structure and some others; about 2.2% of the full set was active somewhere.
CHRM5 PAM – potentiates acetylcholine response at human M5 receptor. CHO-K1 hM5, Fluo-8 calcium, ACh EC20 PAM; 0% = ACh EC20, 100% = ACh EC100. AID 624038. hit rate 0.3% among 360,000. activation, % at 3 µM. P08912;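 active means activation above the run cutoff, the mean activation of all test compounds plus 3 SD, cut at about 18% in these data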
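System: CHO-K1 cell line with stable human muscarinic M5 receptor expression | Also added: EC20 acetylcholine as agonist stimulus | Compound: One concentration, 3 µM final (nominal) | Timing: Fluo-8 loading 80 min at 37 °C plus 30 min room temperature | Measured by: Fluo-8 calcium dye fluorescence, kinetic read | Read-out basis: % activation, ACh-normalized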
M5 ag – CHRM5 agonism in calcium assay | CHO-K1 hM5 cells, Fluo-8 calcium fluorescence; 0% DMSO wells, 100% maximal acetylcholine response | activation, % at 3 µM | hit rate 0.19% among 360,000 | AID 624037;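 active means activation above the run's mean over test compounds plus 3 SD, cut at about 23% in these data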;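 further: signal is peak over basal fluorescence ratio across the kinetic read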
CHRM1 antagonist – antagonists of human M1 muscarinic receptor; P11229; CHO-K1 hM1, Fluo-8 calcium fluorescence, ACh EC80 antagonist; inhibition, % at 3 µM; hit rate 1.3% among 360,000; AID 588852;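 active means percent inhibition above its own plate's cutoff, namely the mean of that plate's compound wells plus 3 SD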;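 further: peak over basal fluorescence ratio during 140 s after agonist addition; 0% = ACh EC80 plus DMSO and 100% = DMSO alone without agonist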
Target sequence (P11229 whole entry, looked up): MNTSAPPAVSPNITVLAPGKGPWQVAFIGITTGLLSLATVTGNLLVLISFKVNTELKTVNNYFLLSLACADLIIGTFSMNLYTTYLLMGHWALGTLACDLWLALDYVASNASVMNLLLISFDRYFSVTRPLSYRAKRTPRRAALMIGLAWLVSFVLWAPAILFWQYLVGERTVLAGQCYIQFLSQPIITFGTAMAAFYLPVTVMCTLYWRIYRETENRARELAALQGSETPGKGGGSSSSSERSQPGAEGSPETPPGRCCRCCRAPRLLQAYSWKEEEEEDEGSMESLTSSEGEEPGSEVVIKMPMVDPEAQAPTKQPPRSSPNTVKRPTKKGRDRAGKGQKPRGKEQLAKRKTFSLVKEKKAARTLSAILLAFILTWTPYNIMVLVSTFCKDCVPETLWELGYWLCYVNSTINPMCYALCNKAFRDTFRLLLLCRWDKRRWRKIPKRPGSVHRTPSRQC
M5 antag – blocks acetylcholine activation of human M5 receptor; P08912; CHO-hM5 cells, Fluo-8 calcium fluorescence, ACh EC80; inhibition, % at 3 µM; hit rate 0.59% among 360,000; AID 624040;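 active means inhibition above a per-plate cutoff, the mean of that plate's test compounds plus 3 SD, cut at about 27% in these data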;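 further: 0% = acetylcholine EC80 with DMSO and 100% = DMSO without agonist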
M1 ag – agonists of human M1 muscarinic receptor; hit rate 0.33% among 360,000; activation, % at 3 µM; AID 588814; CHO-K1 hM1, Fluo-8 calcium fluorescence, agonist mode; 0% DMSO, 100% acetylcholine EC100; P11229;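 active means activation above the run's mean compound activation plus 3 SD, cut at about 16% in these data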;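 further: peak over basal fluorescence ratio within a 140 s kinetic read after compound addition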
CHRM1 PAM – potentiates human M1 receptor response to acetylcholine | CHO-K1 hM1, Fluo-8 calcium fluorescence, ACh EC20; 0% = ACh EC20, 100% = maximal ACh | activation, % at 3 µM | hit rate 0.088% among 360,000 | AID 588819; in the data active means activation above about 19%, passing the limit was not always enough
Starred values were filed as active, the others as inactive; nt = no result given.

SMILES	CHRM5 PAM	M5 ag	CHRM1 antagonist	M5 antag	M1 ag	CHRM1 PAM
O=C(Nc1nnc(C23CC4CC(CC(C4)C2)C3)s1)c1ccco1	8	0	-14	-11	-2	4
O=C(c1cc(-c2ccccc2)nc2ccccc12)N1N=C(C(F)F)CC1(O)C(F)F (stereo unspecified)	-4	1	-2	3	7	22*
Cc1ccc(C(=O)NCCNc2ncc(C(F)(F)F)cc2Cl)cc1[N+](=O)[O-]	-16	-7	46*	27*	-11	-32
O=C1NC(=O)C2(N1)C(=O)c1cccc3cccc2c13 (stereo unspecified)	-9	36*	6	17	49*	-9
Cc1cccc(C(=O)Oc2ccc(/C=N/NC(=O)c3ccccc3O)cc2)c1	-20	5	23	19	-2	-18
COCCCNC(=S)N(Cc1cccnc1)Cc1ccc(OC)c(OC)c1	-2	-2	-8	4	-6	7
CC(CCc1ccccc1)NC(=O)COC(=O)c1cccc2ccccc12 (stereo unspecified)	-2	2	-3	-1	-3	4
CC(C(O)C12CC3CC(CC(C3)C1)C2)N1CCCCC1 (stereo unspecified)	-1	-11	59*	6	-10	-28
CCCCNc1c(-c2ccc(SC(C)CC)c(OC)c2)nc2ccc(Cl)cn12 (stereo unspecified)	-21	-5	13	12	-5	-10
COc1ccc(C2C(C#N)=C(SCC(=O)Nc3ccc(C)cc3)NC3=C2C(=O)CC(C)(C)C3)cc1 (stereo unspecified)	-2	-1	85*	3	21*	-15
O=Cc1ccccc1Oc1ccccc1	4	2	-2	-1	-3	2
CC(C)[C@H](CN1CCC[C@H]1CN1C(N)=NC[C@@H]1Cc1ccccc1)N1C[C@@H](Cc2ccccc2)N(CCc2ccc(Cl)c(Cl)c2)C1=N	-21	-9	14	9	-11	-10
CNc1snc(C)c1C(=O)OCC(=O)c1ccc(Cl)cc1	-23	-2	35*	18	-1	-15
COC(=O)CNC(=S)NC(=O)c1ccc(C(C)(C)C)cc1	-20	-16	72*	8	-7	-24
CN(C)C(CNC(=O)CCc1nc2cc(Cl)ccc2n(Cc2ccccc2)c1=O)c1ccccc1 (stereo unspecified)	-12	-9	27*	5	-8	-23
O=C(NCc1ccccc1)NC(=O)c1ccc(Cl)cc1	19*	0	-14	-8	-3	10
CCN(CC)C(=O)Cn1cc(S(=O)(=O)CC(=O)NCc2ccc(C)cc2)c2ccccc21	4	-2	-12	-5	-3	5
CCOc1ccc(NS(=O)(=O)c2c(C)nc3sccn3c2=O)cc1	-3	3	-17	0	-2	6
Cc1ccc(-c2nn(CCC(=O)O)cc2/C=C\C(=O)c2ccc(Br)cc2)cc1	23*	-3	1	-1	-5	4
CC1CN(C)C(C)C/C1=N/Oc1ccccc1[N+](=O)[O-] (stereo unspecified)	-7	-10	42*	14	-6	-16
NC(=O)c1nsc(C(=O)N(c2ccccc2)C(C(=O)NCc2ccc(F)cc2)c2ccc(O)cc2)c1N (stereo unspecified)	-9	4	27*	14	-1	-9
N#CC(c1ccccc1)C(CC(=O)c1ccccc1)c1ccccc1 (stereo unspecified)	-6	-2	4	1	-8	-13
CCOc1ccc(NC(=O)COC(=O)CNC(=O)c2ccc(-c3ccccc3)cc2)cc1	-1	0	17	5	-2	-6
Cc1ccccc1N1CCN(CCCN2C(=O)CC(=C(c3ccccc3)c3ccccc3)C2=O)CC1	-14	-9	95*	-1	-5	-20
CCOc1ccc(S(=O)(=O)Nc2ccc(C(=O)N3CC(C)OC(C)C3)cc2)cc1 (stereo unspecified)	-7	30*	14	9	33*	-12
SMILES	CHRM5 PAM	M5 ag	CHRM1 antagonist	M5 antag	M1 ag	CHRM1 PAM
O=C(NCc1ccccc1)c1ccc(C2SCC(=O)N2Cc2ccccc2)cc1 (stereo unspecified)	-23	-5	59*	1	-5	-23
CC1(C)Cc2c(sc(NC(=O)c3ccc(C(=O)c4ccccc4)cc3)c2C(N)=O)C(C)(C)N1	-8	-6	6	32*	-2	-3
CC(C)CNC(=O)c1ccc(-c2ccc(F)c(F)c2)c2ccoc12	-5	-2	-9	5	-4	2
CCN(CC)c1ccc(/C=C(/C#N)c2nc3ccc(C)cc3[nH]2)c(OC(C)C)c1	-18	58*	52*	69*	31*	-25
CC(=O)c1cccc(S(=O)(=O)N2CCC(C(=O)OC3CCOC3=O)CC2)c1 (stereo unspecified)	3	-2	27*	6	-2	-11
CCN(CC)CC(=O)NCC1(c2ccccc2)CCCC1	1	-18	66*	5	-8	-27
CCN(Cc1ccccc1)C(=O)COC(=O)c1c(C)nsc1NC	-17	7	7	19	2	-8
CC1CCC(NS(=O)(=O)c2ccc(N3CCCC3=O)cc2)CC1 (stereo unspecified)	14	8	46*	17	6	-21
O=C(Nc1c(C(=O)N2CCC(N3CCCCC3)CC2)oc2ccccc12)c1ccc(F)cc1	5	-8	-13	4	-5	10
CC1(Cc2ccc(Cl)c(Cl)c2)C(=O)Nc2c(Cl)ccc(Cl)c21 (stereo unspecified)	-5	3	-16	-2	2	13
O=C(/C=C/c1ccccc1)NC(NC(=S)Nc1ccc(Cl)cc1Cl)C(Cl)(Cl)Cl (stereo unspecified)	-19	1	23	34*	-2	-17
CCOC(=O)c1ccc(NC(=S)NC2CCCC2)cc1	-7	6	7	-2	-7	-4
CCCCN1C(=O)/C(=C/C=C2\SCCN2C)SC1=S	-9	40*	24	21	12	-15
Cc1cc2nc(-c3nnnn3-c3c(C)cccc3C)c(=O)[nH]c2cc1C	-8	0	nt	3	nt	nt
COc1cccc(C(=O)N2CCN(C3CCC(c4ccccc4)CC3)CC2)c1OC (stereo unspecified)	-5	-8	22	21	43*	-11
CCN(CC)CCn1c2ccccc2c2nc3ccccc3nc21	-8	2	-1	5	-8	-5
CC(CCc1ccc(O)cc1)N1CCC(Oc2ccc(C(=O)N3CCCC3)cc2)CC1 (stereo unspecified)	-14	-7	11	13	-6	-9
CCn1c2c(c(=N)c3c1CCC3)CCCC2	2	-3	-15	1	-7	2
CCOc1cc(/C=C2/SC(=O)N(CC(=O)N3CCc4ccccc4C3)C2=O)ccc1OCC(=O)O	-1	1	-13	9	2	19*
CC(C)(C)OC(=O)N1CCC(NC(=O)c2[nH]c(C(F)(F)F)nc2-c2ccccc2)CC1	4	1	-28	2	-4	5
